Measured values taken from paper PMC10460140 (Angewandte Chemie (International ed. in English), 2023).
Entries after “also recorded” stand apart in the source; their conditions may differ. Where a SMILES comes first, the peptide text is derived from it. Bridges are numbered along the chain shown (N, C = ends). Roman numbers before positions name the chains, in order. Side-chain parts run from the residue outwards. [ ]: non-standard residue; d: D form. The star is where a group is joined. X1 = CN(C)c1ccc2c(-c3ccc(C(=O)*)cc3C(=O)[O-])c3ccc(=[N+](C)C)cc-3oc2c1; Biotin = O=C1N[C@H]2[C@H](CS[C@H]2CCCCC(=O)*)N1; PEG4 = NCCOCCOCCOCCOCCC(=O)O; Alloc = C=CCOC(=O)*; βAla = NCCC(=O)O

Assays:
MDM2 = assay: Direct binding by BLI, MDM2; conditions: KB2-Biotin immobilized on streptavidin tips; MDM2 7.8-1000 nM; n=2
recombinant mKlotho = assay: Pull-down of recombinant mKlotho from CaSki cell lysate; type: binding, mouse
Method in brief: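 Recombinant mouse Klotho was spiked into lysate of CaSki cells (human cervical cancer line, minimal endogenous Klotho) at a final 100 nM. It was pulled down with biotinylated peptide. For self-competition, unlabeled peptide or scrambled control was added to the lysate. Klotho identity was checked against a KM2076 antibody pull-down by band size. Pull-down was quantified (n=2), with ANOVA.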

endogenous hKlotho = assay: Pull-down of endogenous hKlotho from HK-2 cell lysate; type: binding, human; conditions: probe 200 nM; 300 μg total protein; 30 min room temperature; western blot; n=2
12CA5 = assay: Direct binding by BLI, 12CA5; conditions: KB2-Biotin immobilized on streptavidin tips; 12CA5 7.8-1000 nM; n=2
[1] = tested on: endogenous total hKlotho in HK-2 cells; assay: Fluorescence microscopy imaging of fixed HK-2 cells; type: cell-based, human; conditions: HK-2 cells transfected with KL siRNA, KB2-TAMRA 500 nM; n=5
Method in brief: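 HK-2 cells were left untransfected, mock-transfected, or transfected with a pooled KL siRNA using RNAiMAX. They were then co-treated with TAMRA-labelled peptide (500 nM) plus WGA Alexa Fluor 350 membrane stain and fixed after treatment. Imaging used ex/em 542/597 nm for TAMRA and 390/435 nm for WGA. Normalised integrated fluorescence was quantified (n=5), with ANOVA.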

[2] = tested on: Klotho-deficient CaSki cells; assay: Fluorescence microscopy imaging of CaSki cells; type: cell-based, human; conditions: KB2-TAMRA 500 nM, 5 min; fixation after treatment
HK-2 cells = assay: Co-localization with nucleus dye DAPI in HK-2 cells; type: cell-based, human; conditions: KB2-TAMRA 500 nM 5 min or antibody overnight, DAPI stain
Method in brief: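 HK-2 cells labelled with fluorescent peptide probe at 500 nM for 5 min, or with anti-Klotho antibody KM2076 (overnight incubation, then permeabilisation and secondary antibody). Nuclei stained with DAPI. Co-localisation of the DAPI signal with the probe or antibody signal was quantified as a Pearson correlation coefficient.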

For `CSCC[C@H](NC(=O)[C@@H]1CCCN1C(C)=O)C(=O)N[C@@H](C)C(=O)N[C@@H](CO)C(=O)N[C@@H](CC(=O)O)C(=O)N1CCC[C@H]1C(=O)N[C@@H](CC(C)C)C(=O)NCC(=O)N[C@H](C(=O)N[C@H](C(=O)N[C@@H](CCCNC(=N)N)C(=O)N1CCC[C@H]1C(=O)N[C@@H](CCCNC(=N)N)C(=O)N[C@@H](C)C(=O)N[C@@H](CCCNC(=N)N)C(=O)N[C@@H](C)C(=O)NCCCC[C@H](NC(=O)[C@H](C)NC(=O)[C@H](CCCNC(=N)N)NC(=O)[C@H](C)NC(=O)[C@H](CCCNC(=N)N)NC(=O)[C@@H]1CCCN1C(=O)[C@H](CCCNC(=N)N)NC(=O)[C@@H](NC(=O)[C@@H](NC(=O)CNC(=O)[C@H](CC(C)C)NC(=O)[C@@H]1CCCN1C(=O)[C@H](CC(=O)O)NC(=O)[C@H](CO)NC(=O)[C@H](C)NC(=O)[C@H](CCSC)NC(=O)[C@@H]1CCCN1C(C)=O)C(C)C)C(C)C)C(=O)NCCC(=O)N[C@@H](CCCCNC(=O)CCOCCOCCOCCOCCNC(=O)CCCC[C@@H]1SC[C@@H]2NC(=O)N[C@@H]21)C(N)=O)C(C)C)C(C)C` [KB2-Biotin] (I: Ac-PMASDPLGVVRPRARAK[βAla]K([PEG4-Biotin])-NH2 / II: Ac-PMASDPLGVVRPRARA; amide I:17-II:C; N-terminus assumed), the “association to MDM2 (in words)” value (MDM2) was “no association”, the “selectivity of pull-down (silver stain)” value (recombinant mKlotho; pull-down eluents, probe 200 nM, CaSki lysate with mKlotho 0.1 μM) was “only significantly enriched protein” and the “enrichment of endogenous hKlotho from HK-2 cell lysate” value (endogenous hKlotho) was “enriched hKlotho; also recorded: significantly enriched”. For the same compound, the “association to 12CA5 (in words)” value (12CA5) was “no association”.

`CSCC[C@H](NC(=O)[C@@H]1CCCN1C(C)=O)C(=O)N[C@@H](C)C(=O)N[C@@H](CO)C(=O)N[C@@H](CC(=O)O)C(=O)N1CCC[C@H]1C(=O)N[C@@H](CC(C)C)C(=O)NCC(=O)N[C@H](C(=O)N[C@H](C(=O)N[C@@H](CCCNC(=N)N)C(=O)N1CCC[C@H]1C(=O)N[C@@H](CCCNC(=N)N)C(=O)N[C@@H](C)C(=O)N[C@@H](CCCNC(=N)N)C(=O)N[C@@H](C)C(=O)NCCCC[C@H](NC(=O)[C@H](C)NC(=O)[C@H](CCCNC(=N)N)NC(=O)[C@H](C)NC(=O)[C@H](CCCNC(=N)N)NC(=O)[C@@H]1CCCN1C(=O)[C@H](CCCNC(=N)N)NC(=O)[C@@H](NC(=O)[C@@H](NC(=O)CNC(=O)[C@H](CC(C)C)NC(=O)[C@@H]1CCCN1C(=O)[C@H](CC(=O)O)NC(=O)[C@H](CO)NC(=O)[C@H](C)NC(=O)[C@H](CCSC)NC(=O)[C@@H]1CCCN1C(C)=O)C(C)C)C(C)C)C(=O)NCCC(=O)N[C@@H](CCCCNC(=O)c1ccc(-c2c3ccc(=[N+](C)C)cc-3oc3cc(N(C)C)ccc23)c(C(=O)[O-])c1)C(N)=O)C(C)C)C(C)C` [KB2-TAMRA] (I: Ac-PMASDPLGVVRPRARAK[βAla]K(X1)-NH2 / II: Ac-PMASDPLGVVRPRARA; amide I:17-II:C; N-terminus assumed) was tested, and the “fluorescence after Klotho knock-down by KL siRNA” value [1] was “reduced the fluorescence”, the “fluorescence intensity in CaSki cells relative to HK-2 cells” value [2] was “significantly lower fluorescence intensity” and the “Pearson correlation coefficient (r) for overlap with DAPI” value (HK-2 cells) was 0.29.

With `C=CCOC(=O)NCCCC[C@H](NC(=O)CCNC(=O)[C@H](CCCCNC(=O)[C@H](C)NC(=O)[C@H](CCCNC(=N)N)NC(=O)[C@H](C)NC(=O)[C@H](CCCNC(=N)N)NC(=O)[C@@H]1CCCN1C(=O)[C@H](CCCNC(=N)N)NC(=O)[C@@H](NC(=O)[C@@H](NC(=O)CNC(=O)[C@H](CC(C)C)NC(=O)[C@@H]1CCCN1C(=O)[C@H](CC(=O)O)NC(=O)[C@H](CO)NC(=O)[C@H](C)NC(=O)[C@H](CCSC)NC(=O)[C@@H]1CCCN1)C(C)C)C(C)C)NC(=O)[C@H](C)NC(=O)[C@H](CCCNC(=N)N)NC(=O)[C@H](C)NC(=O)[C@H](CCCNC(=N)N)NC(=O)[C@@H]1CCCN1C(=O)[C@H](CCCNC(=N)N)NC(=O)[C@@H](NC(=O)[C@@H](NC(=O)CNC(=O)[C@H](CC(C)C)NC(=O)[C@@H]1CCCN1C(=O)[C@H](CC(=O)O)NC(=O)[C@H](CO)NC(=O)[C@H](C)NC(=O)[C@H](CCSC)NC(=O)[C@@H]1CCCN1)C(C)C)C(C)C)C(N)=O` [KB2] (I: H-PMASDPLGVVRPRARAK[βAla]K(Alloc)-NH2 / II: H-PMASDPLGVVRPRARA; amide I:17-II:C) the “competition of mKlotho pull-down by KB2-Biotin” value (recombinant mKlotho; unlabeled peptide pre-incubated 15 min in lysate before KB2-Biotin, n=2) was “competed off”.
